One block for each molecule: values may come before it. Activity calls are given as the source filed them. No cut-off for these calls is given here.
Columns and labels:
[1] = Ratio of drug level in tumor to liver of iv dosed C3H/HeJ mouse bearing mouse RIF cells after 24 hrs; format: ADME, organism-based; settings: in vivo
In short: (§1)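 RIF-bearing C3H mice given ¹²⁴I-labeled photosensitizer (15–200 μCi, tail vein, in saline with 10% ethanol). 3–4 mice killed at each time point, tumor and liver weighed and gamma-counted. Uptake expressed as %ID/g, and tumor to liver ratio taken from the %ID/g values.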

[2] = Ratio of drug level in tumor to liver of iv dosed C3H/HeJ mouse bearing mouse RIF cells after 48 hrs; format: ADME, organism-based; settings: in vivo; in short: as §1
[3] = tested on: Mus musculus; experiment: Toxicity in C3H/HeJ mouse xenografted with mouse RIF cells at 1 umol/kg, iv irradiated for 30 mins measured after 24 hrs photodynamic therapy; format: organism-based; settings: in vivo
In short: (§2)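 Female C3H/HeJ mice given 2×10^5 RIF cells intradermally on flank; tumors grown to 4–5 mm diameter. Hair removed, photosensitizer injected iv (0.5, 1.0, 1.5 μmol/kg; five mice/group). At 24 h, unanesthetized restrained mice irradiated over 1 cm² with dye laser, 665 nm, 75 mW/cm², 135 J/cm² (30 min). Daily observation for weight loss, scabbing, regrowth and deaths; sacrifice at 400 mm^3; tumor-free status followed to day 60.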

[4] = tested on: Mus musculus; experiment: Toxicity in C3H/HeJ mouse xenografted with mouse RIF cells at 1.5 umol/kg, iv irradiated for 30 mins measured after 24 hrs photodynamic therapy; format: organism-based; settings: in vivo; in short: as §2
[5] = tested on: RIF; experiment: Antitumor activity against mouse RIF cells xenografted in C3H/HeJ mouse at 0.50 umol/kg, iv irradiated for 30 mins measured after 24 hrs by photodynamic therapy; format: functional, organism-based; settings: tested as the 124I-labelled form; in short: as §2
[6] = tested on: RIF; experiment: Antitumor activity against mouse RIF cells xenografted in C3H/HeJ mouse assessed as increase in photosensitizing ability at 1.5 umol/kg, iv irradiated for 30 mins measured after 60 days photodynamic therapy; format: functional, organism-based; settings: tested as the 124I-labelled form; in short: as §2
[7] = Biodistribution in tumor of iv dosed BALB/c mouse bearing mouse Colon-26 cells assessed as relative uptake value after 48 hrs by PET imaging; format: ADME, organism-based, Neoplasm; settings: in vivo
[8] = Biodistribution in tumor of iv dosed C3H/HeJ mouse bearing mouse RIF cells assessed as relative uptake value after 3 days by PET imaging; format: ADME, organism-based, Neoplasm; settings: in vivo, 72 h
[9] = Biodistribution in tumor of iv dosed C3H/HeJ mouse bearing mouse RIF cells after 24 hrs; format: ADME, organism-based, Neoplasm; settings: read-out: Drug uptake
In short: (§3)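 ¹²⁴I-labeled photosensitizer formulated in saline with 10% ethanol, 15–200 μCi via tail vein into C3H mice bearing RIF tumors (3×10^5 cells sc in axilla, 4–5 mm) or BALB/c mice bearing Colon-26 tumors. 3–4 mice per time point killed at 24, 48, 72, 96 h. Tumor and organs weighed and gamma-counted; uptake given as %ID/g, mean of group.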

[10] = Biodistribution in tumor of iv dosed C3H/HeJ mouse bearing mouse RIF cells after 48 hrs; format: ADME, organism-based, Neoplasm; settings: read-out: Drug uptake; in short: as §3
[11] = Biodistribution in tumor of iv dosed C3H/HeJ mouse bearing mouse RIF cells after 72 hrs; format: ADME, organism-based, Neoplasm; settings: read-out: Drug uptake; in short: as §3
[12] = Biodistribution in tumor of iv dosed C3H/HeJ mouse bearing mouse RIF cells after 96 hrs; format: ADME, organism-based, Neoplasm; settings: read-out: Drug uptake; in short: as §3
[13] = Biodistribution in tumor of iv dosed BALB/c mouse bearing mouse Colon-26 cells after 24 hrs; format: ADME, organism-based, Neoplasm; settings: read-out: Drug uptake; in short: as §3
[14] = Biodistribution in tumor of iv dosed BALB/c mouse bearing mouse Colon-26 cells after 48 hrs; format: ADME, organism-based, Neoplasm; settings: read-out: Drug uptake; in short: as §3
[15] = Biodistribution in tumor of iv dosed BALB/c mouse bearing mouse Colon-26 cells after 72 hrs; format: ADME, organism-based, Neoplasm; settings: read-out: Drug uptake; in short: as §3
[16] = Biodistribution in tumor of iv dosed BALB/c mouse bearing mouse Colon-26 cells after 96 hrs; format: ADME, organism-based, Neoplasm; settings: read-out: Drug uptake; in short: as §3

Compound: CCC1=C(C)c2cc3[nH]c(cc4nc(c5c6[nH]c(cc1n2)c(C)c6C(=O)C5)[C@@H](CCC(=O)OC)[C@@H]4C)c(C)c3C(C)OCc1cccc(I)c1 (stereo partly specified)
Activity [5]: inactive | Activity [6]: Active

Compound: OC[C@H]1O[C@@H](O)[C@H]([18F])[C@@H](O)[C@@H]1O [FLUDEOXYGLUCOSE-F18]
Activity [7]: 4 | Activity [8]: 0.035

Compound: CCC1=C(C)c2cc3[nH]c(cc4nc(c5c6[nH]c(cc1n2)c(C)c6C(=O)C5)[C@@H](CCC(=O)N[C@@H]1O[C@H](CO)[C@H](O)[C@H](O)[C@H]1O)[C@@H]4C)c(C)c3C(C)OCc1cccc(I)c1 (stereo partly specified)
Activity [5]: inactive

Continued, in another order:

Ratio [1]: 0.05 | Ratio [2]: 0.06
Compound: CCC1=C(C)c2cc3[nH]c(cc4nc(c5c6[nH]c(cc1n2)c(C)c6C(=O)C5)[C@@H](CCC(=O)N[C@@H]1O[C@H](CO)[C@H](O)[C@H](O)[C@H]1O)[C@@H]4C)c(C)c3C(C)OCc1cccc([124I])c1 (stereo partly specified)
Activity [3]: Toxic | Activity [4]: Toxic

Ratio [1]: 0.08 | Ratio [2]: 0.13
Compound: CCC1=C(C)c2cc3[nH]c(cc4nc(c5c6[nH]c(cc1n2)c(C)c6C(=O)C5)[C@@H](CCC(=O)N[C@@H]1[C@@H](O)[C@H](O)[C@@H](CO)O[C@H]1O)[C@@H]4C)c(C)c3C(C)OCc1cccc([124I])c1 (stereo partly specified)

tissue uptake at 24 h [9]: 4.1 %ID/g | Ratio [1]: 0.32 | Ratio [2]: 0.56 | tissue uptake at 48 h [10]: 2.1 %ID/g | tissue uptake at 72 h [11]: 0.8 %ID/g | tissue uptake at 96 h [12]: 0.6 %ID/g | tissue uptake at 24 h [13]: 4.6 %ID/g | tissue uptake at 48 h [14]: 4.4 %ID/g | tissue uptake at 72 h [15]: 2.5 %ID/g | tissue uptake at 96 h [16]: 2 %ID/g
Compound: CCC1=C(C)c2cc3[nH]c(cc4nc(c5c6[nH]c(cc1n2)c(C)c6C(=O)C5)[C@@H](CCC(=O)OC)[C@@H]4C)c(C)c3C(C)OCc1cccc([124I])c1 (stereo partly specified)
